From ChEMBL document CHEMBL1138683 (J Med Chem, 2004)

Columns and labels:
[1] = Anti convulsant activity administered intra peritoneally to mouse for toxicity at 4 hr with dose of 100 mg/kg; 1/4= No of animals exhibiting toxicity /No of animals tested; assay type: organism-based; set-up: dose 100 mg/kg; conditions: in vivo, ip
[2] = Anti convulsant activity administered intra peritoneally to mouse for toxicity at 0.5 hr with dose of 300 mg/kg; 4/4= No of animals exhibiting toxicity /No of animals tested; assay type: organism-based; set-up: dose 300 mg/kg; conditions: in vivo, ip
Mus musculus [3] = experiment: Anti convulsant activity administered intra peritoneally to mouse at maximal electroshock test at 4 hr after the drug administered with dose of 100 mg/kg; 0/3= No of animals protected /No of animals tested; assay type: functional
Mus musculus [4] = experiment: Anti convulsant activity administered intra peritoneally to mouse for subcutaneous metrazol test at 4 hr with dose of 300 mg/kg; 0/1= No of animals protected /No of animals tested; assay type: functional
Mus musculus [5] = experiment: Anti convulsant activity administered intra peritoneally to mouse for subcutaneous metrazol test at 0.5 hr with dose of 30 mg/kg; 0/1= No of animals protected /No of animals tested; assay type: functional
Rattus norvegicus [6] = experiment: Anticonvulsant activity after oral administration of 50 mg/kg dose after 1 hr in rats; +means25% of animals protected; assay type: functional, organism-based; set-up: dose 50 mg/kg
How it was run: (§1)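 Oral dosing of rats at a single dose, compound dissolved or suspended in 0.5% methylcellulose. Protection in the MES or scMet test checked 15 min, 30 min, 1 h, 2 h and 4 h after dosing. Scored as 25/50/75/100% of animals protected (+ to ++++), – for none.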

Rattus norvegicus [7] = experiment: Anticonvulsant activity after oral administration of 50 mg/kg dose after 30 min in rats; +means 25% of animal protected; assay type: functional, organism-based; set-up: dose 50 mg/kg
How it was run: (§2)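 Rats dosed orally with compound dissolved or suspended in 0.5% methylcellulose (0.04 mL per 10 g body weight). Anticonvulsant protection (MES or scMet) and toxicity scored at 15 min, 30 min, 1 h, 2 h and 4 h after dosing. Graded in steps of 25% of animals protected or showing toxicity.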

Mus musculus [8] = experiment: Anti convulsant activity administered intra peritoneally to mouse for subcutaneous metrazol test at 0.5 hr with dose of 100 mg/kg; 0/1= No of animals protected /No of animals tested; assay type: functional
Mus musculus [9] = experiment: Anti convulsant activity administered intra peritoneally to mouse at maximal electroshock test at 4 hr after the drug administered with dose of 30 mg/kg; 0/1= No of animals protected /No of animals tested; assay type: functional
[10] = Anti convulsant activity administered intra peritoneally to mouse for toxicity at 4 hr with dose of 30 mg/kg; 0/2= No of animals exhibiting toxicity /No of animals tested; assay type: organism-based; set-up: dose 30 mg/kg; conditions: in vivo, ip
Rattus norvegicus [11] = experiment: Anticonvulsant activity after oral administration of 50 mg/kg dose after 30 min in rats; + means 25% of animals protected; assay type: functional, organism-based; set-up: dose 50 mg/kg; how it was run: as §1
Rattus norvegicus [12] = experiment: Anticonvulsant activity after oral administration of 50 mg/kg dose after 2 hr in rats; ++ means 50% of animals protected; assay type: functional, organism-based; set-up: dose 50 mg/kg; how it was run: as §1
Mus musculus [13] = experiment: Anti convulsant activity administered intra peritoneally to mouse for subcutaneous metrazol test at 0.5 h with dose of 300 mg/kg; 0/1= No of animals protected /No of animals tested; assay type: functional
[14] = Anti convulsant activity administered intra peritoneally to mouse for toxicity at 4 hr with dose of 300 mg/kg; 0/2= No of animals exhibiting toxicity /No of animals tested; assay type: organism-based; set-up: dose 300 mg/kg; conditions: in vivo, ip
Mus musculus [15] = experiment: Anti convulsant activity administered intra peritoneally to mouse at maximal electroshock test at 4 hr after the drug administered with dose of 300 mg/kg; 0/1= No of animals protected /No of animals tested; assay type: functional
[16] = Anti convulsant activity administered intra peritoneally to mouse for toxicity at 0.5 hr with dose of 30 mg/kg; 0/4= No of animals exhibiting toxicity /No of animals tested; assay type: organism-based; set-up: dose 30 mg/kg; conditions: in vivo, ip
Mus musculus [17] = experiment: Anti convulsant activity administered intra peritoneally to mouse for subcutaneous metrazol test at 4 hr after the drug administered with dose of 100 mg/kg; 0/1= No of animals protected /No of animals tested; assay type: functional
Mus musculus [18] = experiment: Anti convulsant activity administered intra peritoneally to mouse at maximal electroshock test at 0.5 hr after the drug administered with dose of 100 mg/kg; 0/3= No of animals protected /No of animals tested; assay type: functional
Mus musculus [19] = experiment: Anti convulsant activity administered intra peritoneally to mouse for subcutaneous metrazol test at 4 hr after the drug administered with dose of 30 mg/kg; 0/1= No of animals protected /No of animals tested; assay type: functional; conditions: route intraperitoneal
Mus musculus [20] = experiment: Anti convulsant activity administered intra peritoneally to mouse at maximal electroshock test at 0.5 hr after the drug administered with dose of 300 mg/kg; 1/1= No of animals protected /No of animals tested; assay type: functional
[21] = Anti convulsant activity administered intra peritoneally to mouse for toxicity at 0.5 hr with dose of 100 mg/kg; 0/8= No of animals exhibiting toxicity /No of animals tested; assay type: organism-based; set-up: dose 100 mg/kg; conditions: in vivo, ip
Mus musculus [22] = experiment: Anti convulsant activity administered intra peritoneally to mouse at maximal electroshock test at 0.5 h after the drug administered with dose of 30 mg/kg; 0/1= No of animals protected /No of animals tested; assay type: functional
Rattus norvegicus [23] = experiment: Anticonvulsant activity after oral administration of 50 mg/kg dose after 4 hr in rats; + means 25% of the animal protected; assay type: functional, organism-based; set-up: dose 50 mg/kg; how it was run: as §2
[24] = Anti convulsant activity administered intra peritoneally to mouse for toxicity at 4 hr with dose of 100 mg/kg; 0/4= No of animals exhibiting toxicity /No of animals tested; assay type: organism-based; set-up: dose 100 mg/kg; conditions: in vivo, ip
Rattus norvegicus [25] = experiment: Anticonvulsant activity after oral administration of 50 mg/kg dose after 30 min in rats; ++ means 50% of animals protected; assay type: functional, organism-based; set-up: dose 50 mg/kg; how it was run: as §2
[26] = Anti convulsant activity administered intra peritoneally to mouse for toxicity at 4 hr with dose of 300 mg/kg; 1/2= No of animals exhibiting toxicity /No of animals tested; assay type: organism-based; set-up: dose 300 mg/kg; conditions: in vivo, ip
Rattus norvegicus [27] = experiment: Anticonvulsant activity after oral administration of 100 mg/kg dose after 30 min in rats; +means 25% of animal protected; assay type: functional, organism-based; set-up: dose 100 mg/kg; how it was run: as §1
Rattus norvegicus [28] = experiment: Anticonvulsant activity after oral administration of 100 mg/kg dose after 1 hr in rats; + means 25% of the animals protected; assay type: functional, organism-based; set-up: dose 100 mg/kg; how it was run: as §1
[29] = Anti convulsant activity administered intra peritoneally to mouse for toxicity at 0.5 hr with dose of 100 mg/kg; 1/8= No of animals exhibiting toxicity /No of animals tested; assay type: organism-based; set-up: dose 100 mg/kg; conditions: in vivo, ip
[30] = Anti convulsant activity administered intra peritoneally to mouse for toxicity at 0.5 hr with dose of 300 mg/kg; 2/4= No of animals exhibiting toxicity /No of animals tested; assay type: organism-based; set-up: dose 300 mg/kg; conditions: in vivo, ip
Mus musculus [31] = experiment: Anti convulsant activity administered intra peritoneally to mouse at maximal electroshock test at 0.5 h after the drug administered with dose of 300 mg/kg; 0/1= No of animals protected /No of animals tested; assay type: functional
Mus musculus [32] = experiment: Anticonvulsant activity administered intra peritoneally to mouse for protective index of subcutaneous metrazol test; assay type: functional
Rattus norvegicus [33] = experiment: Anticonvulsant activity administered orally to rat for protective index of subcutaneous metrazol test; assay type: functional

CC1(C)C(C(=O)NC2CC2)C1(C)C
Toxicity [1]: 1
Toxicity [2]: 4
Activity (Mus musculus [3]): 0
Activity (Mus musculus [4]): 0
Activity (Mus musculus [5]): 0
Activity (Rattus norvegicus [6]): 25% of animal protected
Activity (Rattus norvegicus [7]): 25% of animal protected
Activity (Mus musculus [8]): 0
Activity (Mus musculus [9]): 0
Toxicity [10]: 0
Activity (Rattus norvegicus [11]): 25% of animal protected
Activity (Rattus norvegicus [12]): 25% of animal protected
Activity (Mus musculus [13]): 0
Toxicity [14]: 0
Activity (Mus musculus [15]): 0
Toxicity [16]: 0
Activity (Mus musculus [17]): 0
Activity (Mus musculus [18]): 0
Activity (Mus musculus [19]): 0
Activity (Mus musculus [20]): 1
Toxicity [21]: 0
Activity (Mus musculus [22]): 0
Activity (Rattus norvegicus [23]): 25% of animal protected

CN(C)C(=O)C1C(C)(C)C1(C)C
Toxicity [2]: 4
Activity (Mus musculus [3]): 0
Activity (Mus musculus [4]): 0
Toxicity [24]: 0
Activity (Mus musculus [5]): 0
Activity (Mus musculus [8]): 0
Activity (Mus musculus [9]): 0
Toxicity [10]: 0
Activity (Rattus norvegicus [25]): 25% of animal protected
Activity (Mus musculus [13]): 0
Activity (Mus musculus [15]): 0
Toxicity [16]: 0
Activity (Mus musculus [17]): 0
Activity (Mus musculus [18]): 0
Activity (Mus musculus [19]): 0
Activity (Mus musculus [20]): 1
Toxicity [26]: 1
Activity (Rattus norvegicus [27]): 25% of animal protected
Toxicity [21]: 0
Activity (Mus musculus [22]): 0

CN(CCO)C(=O)C1C(C)(C)C1(C)C
Toxicity [1]: 1
Activity (Mus musculus [3]): 0
Activity (Mus musculus [4]): 0
Activity (Mus musculus [5]): 0
Activity (Mus musculus [8]): 0
Activity (Mus musculus [9]): 0
Toxicity [10]: 0
Activity (Rattus norvegicus [28]): 25% of the animals protected
Activity (Mus musculus [13]): 0
Toxicity [14]: 0
Activity (Mus musculus [15]): 0
Toxicity [16]: 0
Toxicity [29]: 1
Toxicity [30]: 2
Activity (Mus musculus [17]): 0
Activity (Mus musculus [18]): 0
Activity (Mus musculus [19]): 0
Activity (Mus musculus [31]): 0
Activity (Mus musculus [22]): 0

CC1(C)C(C(N)=O)C1(C)C
Activity (Mus musculus [32]): 1.7
Activity (Rattus norvegicus [33]): 7.3
